Measured values from ChEMBL document CHEMBL1146552, “Cytotoxic diterpenes from Scoparia dulcis” (2003).
Structures can show the parent of a compound that is named as a salt. Calls of active or inactive are those of the source. No cut-off for these calls is given here.

What was measured:
[1] = (§1) Cytotoxicity against human SCL9 cells by MTT assay; assay type: functional; conditions: read-out: ED50 (the source's name)
How it was run: (§2)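 Human stomach cancer cells grown in RPMI-1640 complete medium; test materials prepared and cells cultured in medium with 0.25% DMSO. Serial dilutions at 250, 125, 62.5, 31.25 and 15.63 μg/mL, three replicates per concentration. Percent mortality by MTT, with cells in medium or medium-DMSO taken as 100% survival; ED50 (μM) derived, mean ± standard error. Vinblastine sulfate and mitomycin C as positive controls.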

[2] = (§3) Cytotoxicity against human SCL cells by MTT assay; assay type: functional; conditions: read-out: ED50 (the source's name); how it was run: as §2
[3] = Cytotoxicity against human SCL6 cells by MTT assay; assay type: functional; conditions: read-out: ED50 (the source's name); how it was run: as §2
[4] = (§4) Cytotoxicity against human SCL37'6 cells by MTT assay; assay type: functional; conditions: read-out: ED50 (the source's name); how it was run: as §2
[5] = tested on: NUGC-4; experiment: Cytotoxicity against human NUGC4 cells by MTT assay; assay type: functional; conditions: for EC50: read-out: ED50 (the source's name); how it was run: as §2
[6] = (§5) Cytotoxicity against human KATO III cells by MTT assay; assay type: functional, KATO III cell; conditions: read-out: ED50 (the source's name); how it was run: as §2
[7] = tested on: SCL9; experiment: as §1; assay type: functional; how it was run: as §2
[8] = tested on: SCL; experiment: as §3; assay type: functional; how it was run: as §2
[9] = tested on: SCL37'6; experiment: as §4; assay type: functional; how it was run: as §2
[10] = tested on: SCL-6 (Homo sapiens); experiment: Cytotoxicity against human SCL6 cells by MTT assay
[11] = tested on: KATO III cell; experiment: as §5; assay type: functional; how it was run: as §2

| SMILES | EC50 [1] | EC50 [2] | EC50 [3] | EC50 [4] | EC50 [5] | EC50 [6] | Activity [7] | Activity [8] | Activity [9] | Activity [10] | Activity [5] | Activity [11] |
| --- | --- | --- | --- | --- | --- | --- | --- | --- | --- | --- | --- | --- |
| C[C@@]12CC[C@]3(C1)[C@@H](C[C@@H](OC(=O)c1ccccc1)[C@H]1[C@](C)(CO)CCC[C@@]13C)C[C@@H]2O [DULCIDIOL] | 41.6 µM | 45.3 µM | 46 µM | 42.6 µM | 105 µM | 29 µM | – | – | – | – | – | – |
| CC1(C)CC[C@]2(C)CC[C@]3(C)[C@H]4CC=C5[C@@H](CC[C@H](O)C5(C)C)[C@]4(C)CC[C@@]3(C)[C@@H]2C1 | – | – | – | – | – | – | inactive | inactive | inactive | inactive | inactive | inactive |
| C=C1C[C@@H](OC(=O)c2ccccc2)C2[C@](C)(CO)CCC[C@]2(C)[C@@H]1CC/C(C)=C/CO (some centres undefined) [SCOPADIOL] | 12.2 µM | 22.8 µM | 12.2 µM | 8.9 µM | 16.6 µM | 9.7 µM | – | – | – | – | – | – |
| CC1(C)[C@@H](O)CC[C@@]2(C)[C@H]1[C@H](OC(=O)c1ccccc1)C[C@H]1CC(=O)[C@]3(C)CC[C@]12C3 | 57.9 µM | 19.5 µM | 62.9 µM | 45.8 µM | 123 µM | 71.7 µM | – | – | – | – | – | – |
| CC[C@]1(O)C[C@@H]2CN(CCc3c([nH]c4ccccc34)[C@@](C(=O)OC)(c3cc4c(cc3OC)N(C)[C@H]3[C@@](O)(C(=O)OC)[C@H](OC(C)=O)[C@]5(CC)C=CCN6CC[C@]43[C@@H]65)C2)C1 [VINBLASTINE SULFATE] | 5.3 µM | 5.9 µM | 6.1 µM | 5.3 µM | 5.3 µM | 6.1 µM | – | – | – | – | – | – |
| COc1ccc2[nH]c(=O)oc2c1 | – | – | – | – | – | – | inactive | inactive | inactive | inactive | inactive | inactive |
| C[C@@]12CC[C@]3(C1)[C@H](CC2=O)C[C@@H](OC(=O)c1ccccc1)[C@H]1[C@](C)(CO)CCC[C@@]13C [SCOPADULCIOL] | 37.7 µM | 22 µM | 32.8 µM | 24.4 µM | 33.3 µM | 35.5 µM | – | – | – | – | – | – |
| CO[C@@]12[C@H](COC(N)=O)C3=C(C(=O)C(C)=C(N)C3=O)N1C[C@@H]1N[C@@H]12 [MITOMYCIN] | 17.4 µM | 20.2 µM | 20.7 µM | 19 µM | 19.1 µM | 49 µM | – | – | – | – | – | – |
| C[C@@]12CC[C@]3(C1)[C@H](CC2=O)C[C@@H](OC(=O)c1ccccc1)[C@@H]1[C@]3(C)CCC[C@]1(C)C(=O)O [4-EPI-SCOPADULCIC ACID B] | 48.3 µM | 37 µM | 137 µM | 59.3 µM | 110 µM | 124 µM | – | – | – | – | – | – |
